Active and inactive are the calls of the source. The calls are words filed in the database; no cut-off is given here.
Key:
[1] = system: Mus musculus; assay: Effect on spermatogenesis in CD-1 mouse assessed as abnormality in spermatid release at 10 mg/kg/day, po for 2 weeks measured measured after 4 weeks post-cessation of drug treatment by hematoxylin counter-staining based analysis; type: functional, organism-based; settings: time 6.0 weeks
How it was run: (§1)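 CD1 males given 10 mg/kg/day orally for 2 weeks dissolved in 20% aqueous Kollisolv (n = 10 per time point); vehicle-only controls n = 5. Testes collected one day or 4 weeks after cessation, fixed in 4% paraformaldehyde or Bouin's, paraffin-embedded, PAS-stained with hematoxylin counterstain and tubules staged by bright-field microscopy.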

[2] = system: Mus musculus; assay: Effect on spermatogenesis in CD-1 mouse assessed as abnormality in spermatid translocation at 10 mg/kg/day, po for 2 weeks measured measured after 4 weeks post-cessation of drug treatment by hematoxylin counter-staining based analysis; type: functional, organism-based; settings: time 6.0 weeks; how it was run: as §1
[3] = Metabolic stability in CD-1 mouse liver microsomes assessed as compound remaining in presence of NADPH measured for 60 mins at 10^-6 M; type: ADME, Microsome; settings: dose 1 10^-6M, read-out: Stability
[4] = system: Mus musculus; assay: Effect on spermatogenesis in CD-1 mouse assessed as spermatids in abnormal stage IX tubules at 5 mg/kg/day, po for 7 days measured after 4 weeks post-cessation of drug treatment by hematoxylin counter-staining based analysis; type: functional, organism-based; settings: time 5.0 weeks
[5] = Partition coefficient, logD of compound in 1-octanol/PBS at pH 7.4; type: physicochemical; settings: octanol/water
How it was run: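 Distribution between 1-octanol and PBS at pH 7.4; log D reported.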

[6] = Metabolic stability in CD-1 mouse intestinal microsomes assessed as compound remaining at 2 x 10^-6 M in presence of NADPH measured for 60 mins; type: ADME, Intestine, Microsome; settings: dose 2 10^-6M, read-out: Stability
How it was run: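 Male CD-1 mouse intestinal microsomes with NADPH, compound at 2.0 ×10−6 M, 60 min; percent parent remaining.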

[7] = system: Mus musculus; assay: Effect on fertility in CD-1 mouse assessed as size of embryonic litters formed post-cessation of drug treatment at 5 mg/kg/day, po for 7 days followed by drug cessation and initiation of mating for 2 weeks; type: functional; settings: time 3 weeks
[8] = system: Mus musculus; assay: Effect on spermatogenesis in CD-1 mouse assessed as reduction in sperm count administered as Avicel formulation at 10 mg/kg/day, po for 28 days consecutively measured on day 1 post-cessation of drug treatment by hemocytometry relative to control; type: functional; design: scale not given: the % may be the effect or the level left; settings: time 29 day
[9] = system: Mus musculus; assay: Effect on spermatogenesis in CD-1 mouse assessed as sperm count at 5 mg/kg/day, po for 7 days measured on day 1 post-cessation of drug treatment by hemocytometry (reference value: 55.50 +/- 8.18 x 10^6No_unit); type: functional; settings: time 8 day
[10] = target: T1, Retinoic acid receptor gamma (Homo sapiens, UniProt P13631); assay: Agonist activity at recombinant human RAR-gamma expressed in mammalian cells by luciferase reporter gene based transactivation assay; type: cell-based
T1 sequence (P13631 whole entry): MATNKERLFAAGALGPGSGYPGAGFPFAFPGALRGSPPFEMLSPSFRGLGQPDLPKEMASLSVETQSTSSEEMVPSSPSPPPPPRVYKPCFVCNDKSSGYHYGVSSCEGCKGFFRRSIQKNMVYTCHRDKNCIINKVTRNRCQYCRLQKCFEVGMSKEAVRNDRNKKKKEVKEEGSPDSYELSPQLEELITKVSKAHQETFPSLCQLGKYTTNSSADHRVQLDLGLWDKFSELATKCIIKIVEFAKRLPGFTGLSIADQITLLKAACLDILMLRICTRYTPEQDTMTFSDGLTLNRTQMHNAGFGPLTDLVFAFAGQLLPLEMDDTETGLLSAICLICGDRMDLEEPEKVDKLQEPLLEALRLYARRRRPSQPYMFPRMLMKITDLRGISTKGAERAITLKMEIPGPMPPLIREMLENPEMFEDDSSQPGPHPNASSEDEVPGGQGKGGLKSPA
How it was run: (§2)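 Human RAR-subtype luciferase reporter cells (RARE-driven). Compounds in DMSO (final 0.4%) tested as 8-point dose response in triplicate. Incubated overnight at 37 °C in 5% CO2, then detection reagent 30 min at r.t. and luminescence measured. EC50 by four-parameter logistic fit, mean ± SEM from geometric mean of log EC50 across independent experiments.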

[11] = target: T2, Retinoic acid receptor alpha (Homo sapiens, UniProt P10276); assay: Antagonist activity at recombinant human RAR-alpha expressed in mammalian cells in presence of 9-cis-RA by luciferase reporter gene based transactivation assay; type: cell-based
T2 sequence (P10276 whole entry): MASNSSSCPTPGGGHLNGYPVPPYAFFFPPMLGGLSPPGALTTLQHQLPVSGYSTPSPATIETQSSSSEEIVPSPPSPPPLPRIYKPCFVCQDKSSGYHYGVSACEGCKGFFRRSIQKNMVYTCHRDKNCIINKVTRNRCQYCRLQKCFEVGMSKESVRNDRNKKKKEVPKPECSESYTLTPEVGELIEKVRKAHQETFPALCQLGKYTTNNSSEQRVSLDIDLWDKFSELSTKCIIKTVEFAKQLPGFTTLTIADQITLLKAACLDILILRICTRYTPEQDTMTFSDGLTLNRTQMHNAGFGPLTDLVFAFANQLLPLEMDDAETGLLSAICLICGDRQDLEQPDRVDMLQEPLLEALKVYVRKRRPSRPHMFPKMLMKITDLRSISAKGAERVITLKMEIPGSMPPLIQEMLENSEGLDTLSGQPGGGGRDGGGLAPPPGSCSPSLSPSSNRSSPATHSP
How it was run: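 Compounds 8-point dose response in triplicate, DMSO final 0.4%; overnight at 37 °C, 5% CO2; luminescence after 30 min detection reagent. IC50 by four-parameter logistic fit; agonist-free wells set background.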

[12] = target: T3, Retinoic acid receptor beta (Homo sapiens, UniProt P10826); assay: Agonist activity at recombinant human RAR-beta expressed in mammalian cells by luciferase reporter gene based transactivation assay; type: cell-based; how it was run: as §2
T3 sequence (P10826 whole entry): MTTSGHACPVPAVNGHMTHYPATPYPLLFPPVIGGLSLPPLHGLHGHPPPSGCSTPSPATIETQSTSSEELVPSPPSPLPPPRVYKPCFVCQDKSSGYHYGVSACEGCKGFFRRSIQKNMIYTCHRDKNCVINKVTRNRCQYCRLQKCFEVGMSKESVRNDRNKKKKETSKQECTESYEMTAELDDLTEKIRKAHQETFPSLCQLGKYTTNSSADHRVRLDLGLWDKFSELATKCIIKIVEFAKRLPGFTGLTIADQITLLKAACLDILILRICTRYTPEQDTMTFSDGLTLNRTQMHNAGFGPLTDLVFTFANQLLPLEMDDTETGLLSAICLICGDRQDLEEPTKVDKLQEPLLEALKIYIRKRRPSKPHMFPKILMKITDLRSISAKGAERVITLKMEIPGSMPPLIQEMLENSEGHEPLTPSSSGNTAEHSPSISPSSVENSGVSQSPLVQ

[13] = system: Mus musculus; assay: Effect on spermatogenesis in CD-1 mouse assessed as sperm count at 10 mg/kg/day, po for 2 weeks measured after 4 weeks post-cessation of drug treatment by hemocytometry (reference value: 50.30 +/- 5.90 x 10^6No_unit); type: functional; settings: time 6 weeks
[14] = system: Mus musculus; assay: Effect on spermatogenesis in CD-1 mouse assessed as sperm count at 10 mg/kg/day, po for 2 weeks measured on day 1 post-cessation of drug treatment by hemocytometry (reference value: 41.80 +/- 7.92 x 10^6No_unit); type: functional; settings: time 15 day

remaining at 1 h, 1 µM [3]: 100%
logD [5]: 3.35
remaining at 1 h, 2 µM [6]: 100%
EC50 [10]: 520 nM
IC50 [11]: 4.6 nM
EC50 [12]: 75 nM
Compound: Cc1ccc(C2=CC(C)(C)Oc3ccc(C(=O)Nc4ccc(C(=O)O)cc4)cc32)cc1
Activity [1]: inactive
Activity [2]: inactive
Activity [4]: inactive
Activity [7]: 12.15
Activity [8]: ~56%
Activity [9]: 24.5 10^6No_unit
Activity [13]: 44.75 10^6No_unit
Activity [14]: 37.2 10^6No_unit

Reference: ChEMBL document CHEMBL5634116, “Strategies for developing retinoic acid receptor alpha-selective antagonists as novel agents for male contraception” (Eur J Med Chem, 2023)
